This is a sample that favours compounds with a hit; in the whole collection about 1.4% have one here.
CHT PAM: CHT positive allosteric modulators, primary screen, cell-based, membrane potential dye, choline EC20. hit rate 0.49% among 310,000. B-score at 10 µM. High affinity choline transporter 1 (Homo sapiens), Q9GZV3. AID 488977, 2010. CHT-expressing cells; hits give high values; LV-AA mutant CHT in HEK293 cells;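 active = initial fluorescence not abnormally high and integrated response B-score, plate-corrected, over 3 SD above library mean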
Target sequence (Q9GZV3 whole entry, looked up): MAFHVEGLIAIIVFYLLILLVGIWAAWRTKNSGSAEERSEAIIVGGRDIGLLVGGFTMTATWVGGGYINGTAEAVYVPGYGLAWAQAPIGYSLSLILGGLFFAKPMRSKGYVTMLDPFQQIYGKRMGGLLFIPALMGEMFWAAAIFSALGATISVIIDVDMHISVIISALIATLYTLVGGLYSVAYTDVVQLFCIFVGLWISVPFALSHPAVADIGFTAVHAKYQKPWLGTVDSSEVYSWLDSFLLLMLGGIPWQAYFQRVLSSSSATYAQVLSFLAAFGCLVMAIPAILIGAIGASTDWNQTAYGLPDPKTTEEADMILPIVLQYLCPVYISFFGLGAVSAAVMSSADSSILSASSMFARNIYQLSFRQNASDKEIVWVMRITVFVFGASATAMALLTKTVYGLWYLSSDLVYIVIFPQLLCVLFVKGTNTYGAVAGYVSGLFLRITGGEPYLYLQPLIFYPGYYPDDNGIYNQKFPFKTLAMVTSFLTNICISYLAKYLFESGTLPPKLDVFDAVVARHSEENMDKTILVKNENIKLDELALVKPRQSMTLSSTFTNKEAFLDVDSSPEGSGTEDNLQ
TNAP inh hiacc: human TNAP enzyme inhibitors, primary screen, biochemical, luminescent, high phosphate acceptor level, uHTS | inhibition, % at 20 µM | AID 1135, 2008 | purified TNAP, CDP-star luminescence, 1 M DEA | hit rate 0.03% among 200,000 | Alkaline phosphatase, tissue-nonspecific isozyme (Homo sapiens), P05186;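 active = over 50% inhibition of tissue-nonspecific alkaline phosphatase at 20 µM in the single-dose screen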;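 also: plate controls were DMSO wells for no effect and EDTA-quenched wells as full inhibition for full effect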
TNAP act hi DEA: TNAP activators at high phosphate acceptor level, primary screen, biochemical, luminescence, uHTS; purified TNAP, CDP-star luminescence, 1 M DEA, 30 min; hits give high values; 0 = EDTA background, 1 = DMSO-only activity; 200,000 tested, under 10 active; activation factor at 20 µM; Alkaline phosphatase, tissue-nonspecific isozyme (Homo sapiens), P05186;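 active = activation factor at least 2 at 20 µM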
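Assay system: human TNAP; Input: enzyme diluted 1/800 final; Reagent: CDP-star luminogenic substrate at 100 µM final; Timing: 30 min, room temperature; Signal: luminescence; Evaluation: TNAP activation factor scaled between EDTA and DMSO control wells.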
ABCB6 inh 2: ABCB6 transporter inhibitors, primary screen, K562-ABCB6 cells, flow cytometry, MLPCN library | K562-ABCB6 porphyrin accumulation, 1 h; hits give low values | hit rate 0.19% among 360,000 | fluorescence ratio to DMSO, % at 10 µM | ATP-binding cassette sub-family B member 6 (Homo sapiens), Q9NP58;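 active = fluorescence ratio to DMSO below 75%, the collection mean minus 3 SD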;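 also: signal is porphyrin accumulated inside mitochondria; 100% equals median channel fluorescence of DMSO control wells; lower ratio means ABCB6 inhibition with less porphyrin fluorescence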
TNAP inh no acc: human TNAP enzyme inhibitors, primary screen, biochemical, luminescent, no phosphate acceptor, uHTS | Alkaline phosphatase, tissue-nonspecific isozyme (Homo sapiens), P05186 | purified TNAP, CDP-star luminescence, 30 min | inhibition, % at 20 µM | hit rate 0.26% among 200,000;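 active = tissue-nonspecific alkaline phosphatase inhibition above about 50% at 20 µM in the single-dose screen, limit read from the data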;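 also: 0% = DMSO negative control and 100% = EDTA positive control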
CHT block: inhibitors of human choline transporter CHT | High affinity choline transporter 1 (Homo sapiens), Q9GZV3 | CHT-expressing cells, membrane potential dye, choline response; hits give low values | B-score at 10 µM | hit rate 0.86% among 310,000;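 active = B-score over 3 SD under the library average, and starting fluorescence ratio not unusually high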;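 also: choline stimulus applied at its EC90 after an EC20 pre-addition; B-score computed on integrated fluorescence ratio after choline addition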
CHT block conf: CHT inhibitors, confirmation, cell-based, membrane potential dye, duplicate. CHT activity remaining % of control (hits give low values), % at 10 µM. CHT-expressing cells, choline membrane potential dye; LV-to-AA substituted CHT, HEK293 cells. shares compounds with CHT block. hit rate 70% among 2,400;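 active = choline transporter activity left, mean of duplicates at 10 µM, below buffer-only control mean minus 3 SD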;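 also: depolarization triggered by choline at its EC90 following an EC20 pre-addition; 0% = hemicholinium-3 full block and 100% = buffer-only control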
HEK293 CHT ctr: membrane potential effects in parental HEK293, counter-screen for CHT inhibitor project, cell-based, membrane potential dye | shares compounds with CHT block | choline response; active = decrease or increase beyond buffer ±3SD | membrane potential ratio readout (active if shifted either direction beyond buffer ±3SD; no single direction) at 10 µM | hit rate 4% among 2,400;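 also: parental cells lack the transporter so any hit is non-specific; ratio is peak minus trough fluorescence over baseline after EC90 choline challenge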
Numbers without * were called inactive; i = inactive; · = not tested or not shown.

SMILES	CHT PAM	TNAP inh hiacc	TNAP act hi DEA	ABCB6 inh 2	TNAP inh no acc	CHT block	CHT block conf	HEK293 CHT ctr
COc1ccc(-c2nnc(SCc3csc(N)n3)n2C)cc1	i	-5.9	1.1	101.0	-8.1	i	·	·
COc1ccc(S(=O)(=O)CCC(=O)N2c3ccccc3CC2C)cc1 (configuration not stated)	i	-2.8	1	102.0	-10.2	i	·	·
COc1ccc(CSc2nc3nc(C)cc(C)n3n2)cc1F	i	·	·	98.0	·	-6.02*	46.3%*	i
Cc1cccc(C(=O)NC2CCN(CC(=O)Nc3ccccc3Cl)CC2)c1	i	·	·	93.0	·	i	·	·
CCN1C(=O)[C@H]2[C@H]3CN=C(SCc4ccc(Cl)cc4)N3[C@@](C)(C(=O)OC)[C@H]2C1=O	·	·	·	101.0	·	·	·	·
Cc1cccc(NC(=O)CSc2nc(=O)n(CCCN3CCOCC3)c3c2CCCC3)c1C	·	·	·	101.0	·	·	·	·
CC1(C(=O)Nc2ccc3[nH]ncc3c2)CCN1C(=O)CCc1ccccc1 (configuration not stated)	·	·	·	96.0	·	·	·	·
Cc1noc(NC(=O)c2c(-c3c(Cl)cccc3Cl)noc2C)c1[N+](=O)[O-]	i	·	·	95.0	·	-6.09*	47.8%*	i
Cc1cc(C)n2nc(SC(C)C(=O)NC3CCCCC3C)nc2n1 (configuration not stated)	i	·	·	102.0	·	i	·	·
COc1ccc(/C=C/C(=O)c2ccc(C)c([N+](=O)[O-])c2)cc1O	i	24.9	0.8	96.0	12.8	i	·	·
O=C(O)c1ccc(NC2=C(Cl)C(=O)c3ccccc3C2=O)cc1	i	·	·	91.0	·	-10.2*	32.5%*	i
CCN(C(=O)CSc1ncccn1)c1cccc2ccccc12	·	·	·	98.0	·	·	·	·
O=C(NC(NC(=S)Nc1ccc(Cl)cc1Cl)C(Cl)(Cl)Cl)c1cccc([N+](=O)[O-])c1 (configuration not stated)	i	-2.2	1	101.0	5.8	i	·	·
COc1cccc(CN2CCCC(C(=O)c3ccc4c(c3)OCO4)C2)c1OC (configuration not stated)	i	-5.0	1.1	101.0	-9.9	-11.8*	i	i
Cc1ccc(S(=O)(=O)NC(=O)C2(C)CCN2C(=O)C2(c3ccc(Cl)cc3)CCC2)cc1 (configuration not stated)	·	·	·	100.0	·	·	·	·
CC1CC(C)CN(C(=O)COC(=O)c2ccc(S(=O)(=O)N(C)c3ccccc3)cc2)C1 (configuration not stated)	·	·	·	100.0	·	·	·	·
Cc1ccc(N=Cc2cc(Br)cc(Cl)c2O)cc1	i	3.2	1	113.0	11.7	i	·	·
Cc1ccccc1S(=O)(=O)Oc1cccc2c(O)cccc12	i	·	·	97.0	·	i	·	·
O=C(/C=C/c1cn(-c2ccccc2)nc1-c1cccs1)NCCN1CCOCC1	i	·	·	97.0	·	-7.09*	i	i
CCCCN(CCCC)CCCNC(=O)C12CN(Cc3ccccc3)CC1C(c1cccc([N+](=O)[O-])c1)=NO2 (configuration not stated)	i	-0.5	1	97.0	10.9	-10.5*	15.2%*	i
Cc1[nH]c2ccc(Cl)cc2c(=O)c1CN1CCCC1	i	0.5	1	101.0	-3.7	i	·	·
CC(=O)Nc1ccc(NC(=O)c2ccc([N+](=O)[O-])cc2Cl)cc1	i	0.6	1	100.0	-5.9	i	·	·
CCC(C)NS(=O)(=O)c1ccc(NC(=O)c2ccc([N+](=O)[O-])cc2Cl)cc1 (configuration not stated)	i	-0.4	1	100.0	-5.0	-8.86*	i	i
CNC(=O)/C(C#N)=C/c1c(N2CCN(c3cccc(Cl)c3)CC2)nc2c(C)cccn2c1=O	i	·	·	88.0	·	i	·	·
CNC(=O)[C@H]1O[C@@H](n2cnc3c(NCc4cccc(I)c4)ncnc32)[C@H](O)[C@@H]1O	i	·	·	103.0	·	-5.15*	44.1%*	i
SMILES	CHT PAM	TNAP inh hiacc	TNAP act hi DEA	ABCB6 inh 2	TNAP inh no acc	CHT block	CHT block conf	HEK293 CHT ctr
CC(C)OC(=O)CN1CCN(S(=O)(=O)c2cc(Cl)ccc2Cl)CC1	i	-8.4	1.1	96.0	-6.9	-6.35*	66.4%*	i
CC1CCc2c(sc(NC(=O)c3ccccc3C(=O)O)c2C#N)C1 (configuration not stated)	i	-2.1	1	99.0	-7.6	i	·	·
O=C(NC1CCCCC1)C(c1ccccc1)N(C(=O)c1cccs1)c1ccc2c(c1)OCO2 (configuration not stated)	i	-9.7	1.1	96.0	-2.3	i	·	·
OCCn1nc(-c2ccccc2)cc1-c1ccccc1	i	·	·	104.0	·	-9.34*	25.9%*	i
CC1CCCCC1NC(=O)C1CCCN(S(=O)(=O)c2ccc(-n3cnnn3)cc2)C1 (configuration not stated)	i	·	·	88.0	·	-9.53*	52.3%*	i
O=C(CSc1nc(C(F)(F)F)cc(=O)[nH]1)Nc1cccc2ccccc12	i	·	·	99.0	·	-5.37*	40.4%*	i
C[C@H](O)[C@@H]1C(=O)N2CCc3c([nH]c4ccccc34)[C@@H]2C[C@@H]1N(C)S(=O)(=O)c1ccccc1	·	·	·	103.0	·	·	·	·
COc1cc(C=Nc2cccc(C)c2)c(O)c([N+](=O)[O-])c1	i	21.1	0.8	103.0	17.5	-6.91*	68.0%*	i
CN1CCN(S(=O)(=O)c2ccc(NC(=O)Nc3cccc(Cl)c3)cc2)CC1	i	-1.0	1	100.0	-10.5	-8.11*	28.6%*	i
Cc1csc(NC(=O)CSc2nnc(-c3ccoc3C)n2Cc2ccco2)n1	i	1.3	1	99.0	-2.9	-5.29*	i	i
O=C1OC(Nc2cc(Br)cc3cccnc23)c2ccccc21 (configuration not stated)	i	-1.2	1	104.0	1.8	i	·	·
CCn1c(SCc2ccccc2)nnc1-c1ccc(S(=O)(=O)N2CCCCC2)cc1	i	-6.3	1.1	95.0	8.8	-5.95*	i	i
CCOC(=O)c1cnc2c(Cl)cc(Cl)cc2c1NCCOCCO	i	-0.4	1	91.0	-3.9	-10.4*	33.8%*	i
